# Screen size: about 330,000 compounds; about 1,100 (0.33%) were called active. For the sample, actives were picked, then their nearest neighbours and some compounds at random. Values without a mark were called inactive.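 Rule for the calls: active = mean inhibition over replicate wells above about 20% (limit read from the data); inactive = the rest.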
# Molecular target: Ubiquitin carboxyl-terminal hydrolase isozyme L5 (Homo sapiens) (UniProt Q9Y5K5)
# Assay: proteasome-bound UCH37 DUB activity blockers – biochemical, Ub-AMC cleavage, fluorescence, primary screen (AID 588478);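 note: 0% = compound-free wells with enzyme and 100% = wells lacking proteasome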
# Conditions: purified proteasome/UCH37, Ub-AMC cleavage fluorescence; stronger effect = higher value; concentration not given here
# Procedure, shortened: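 Reagent: Ub-AMC substrate; assay system: Proteasome-associated human UCH37 deubiquitinase; controls: no-proteasome and no-compound wells; read-out: % inhibition of Ub-AMC cleavage fluorescence; timing: 30 min preincubation with enzyme, 25 min cleavage at room temperature; signal: AMC fluorescence from Ub-AMC cleavage, excitation 355 nm, emission 460 nm; buffer or medium: Tris-HCl pH 7.4 plus ovalbumin, ATP-MgCl2, DTT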
# Ubiquitin carboxyl-terminal hydrolase isozyme L5 (Homo sapiens), sequence (Q9Y5K5 whole entry, looked up): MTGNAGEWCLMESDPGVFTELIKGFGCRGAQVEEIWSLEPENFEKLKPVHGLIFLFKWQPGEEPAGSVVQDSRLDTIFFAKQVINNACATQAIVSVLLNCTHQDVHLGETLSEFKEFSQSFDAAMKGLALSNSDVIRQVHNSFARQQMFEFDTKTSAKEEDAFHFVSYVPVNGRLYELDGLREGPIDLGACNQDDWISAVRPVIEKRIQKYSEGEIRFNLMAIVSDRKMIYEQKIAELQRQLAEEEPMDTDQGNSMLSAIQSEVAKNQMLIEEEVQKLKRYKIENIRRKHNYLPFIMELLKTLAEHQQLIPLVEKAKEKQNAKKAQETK
row,Compound,inhibition
1,CN1CCN(N=Cc2c[nH]c3ccccc23)CC1,3.94%
2,CCCCCCCCCCCCn1ccc(=N)cc1,29.5% (active)
3,C#C[C@]1(O)CCC2C3CCC4=CC(=NOCC(=O)NC(C)C(=O)NC(CCSC)C(=O)O)CC[C@]4(C)C3CC[C@@]21C (stereo not given in full),-1.31%
4,COc1ccc(C=NN=C(N)N[N+](=O)[O-])c(OC)c1,18.6%
5,Cc1ccccc1/C=C\c1nc(O)c([N+](=O)[O-])c(=O)[nH]1,11.3%
6,O=C(CN1CCN(S(=O)(=O)c2cccc(Cl)c2)CC1)N1CCCCC1,5.51%
7,COC(=O)[C@H](Cc1ccccc1)NC(=O)Nc1ccc(S(N)(=O)=O)cc1,2.98%
8,Oc1ccc(C=NNP(=S)(c2ccccc2)c2ccccc2)cc1O,2.56%
9,CC1=CC(=Cc2sc3ccccc3[n+]2C)C=C(C)O1,20.3% (active)
10,COc1cccc(C(=O)N2C[C@H]3C[C@@H](C2)c2cccc(=O)n2C3)c1,2.34%
11,CC12CCC3C(CCC4CC(=NO)CCC43C)C1CCC2O (stereo not given),2.36%
12,COc1cccc(N2C(=O)NC(=O)/C(=C\c3ccc([N+](=O)[O-])s3)C2=O)c1,11.5%
13,CCC(C)n1c(O)c(/C=N/Nc2nc3c(c(=O)n(C)c(=O)n3C)n2C)c(=O)[nH]c1=S (stereo not given),21.4% (active)
14,O=C1NC(=O)N(c2ccccc2)C(=O)/C1=C/c1ccc([N+](=O)[O-])s1,5.15%
15,COc1ccc(N2C(=O)/C(=C/c3ccco3)C(=O)NC2=S)cc1,31.7% (active)
16,Brc1ccc2[nH]cc(C=NN3CCCCC3)c2c1,1.15%
17,C=CCN1CC[C@]23c4c5ccc(O)c4O[C@H]2C(=NNC(=O)c2ccccc2)CC[C@@]3(O)[C@H]1C5,4.43%
18,Nc1nonc1C(=O)NN=Cc1ccc([N+](=O)[O-])o1,13.2%
19,COc1cc(C(=O)NC2CCN(Cc3ccccc3)CC2)cc(Cl)c1OC(C)C,4.45%
20,CNC(=O)Nc1ccc(C(=O)NN=CC23CC[C@@H](O)CC2(O)CC[C@@H]2[C@@H]3CCC3(C)C(C4=CC(=O)OC4)CCC23O)cc1 (stereo not given in full),3.8%

# — PubChem BioAssay AID588478 (ICCB-Longwood Screening Facility, Harvard Medical School, 2011)
